According to ChEMBL document CHEMBL1139005, “Branched diacylglycerol-lactones as potent protein kinase C ligands and alpha-secretase activators” (J Med Chem, 2006):

Legend:
[1] = target: Protein kinase C alpha type (Homo sapiens, UniProt P17252); assay: Displacement of [20-3H]PDBu from recombinant PKC alpha in presence of phosphatidylserine
Summary of the method: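 Competition for bound [20-3H]phorbol 12,13-dibutyrate on recombinant PKC-α with phosphatidylserine present; IC50 obtained by fitting points to the theoretical competition curve, then converted to Ki.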

W4 (Rattus norvegicus) = assay: Activation of alpha secretase assessed by sAPPalpha secretion in W4 cells relative to control; parameters: concentration or dose not given beside the values

Row | Ki [1] [nM] | Structure (SMILES) | Activity (W4 (Rattus norvegicus)) [%]
1 | 28 | CC(C)CC(C/C=C1/CCC(CO)(COC(=O)C(C)(C)C)OC1=O)CC(C)C (configuration not stated) | 
2 | 147 | CCCCCC(=O)OCC1(CO)CC/C(=C\CC(CC(C)C)CC(C)C)C(=O)O1 (configuration not stated) | 
3 | 6.04 | CCCCCCCC(=O)OCC1(CO)C/C(=C\CC(CC(C)C)CC(C)C)C(=O)O1 (configuration not stated) | 141
4 | 6.88 | CC(C)CC(C/C=C1/CC(CO)(COC(=O)CC(CC(C)C)CC(C)C)OC1=O)CC(C)C (configuration not stated) | 
5 | 6.66 | CC(C)CC(C/C=C1/CC(CO)(COC(=O)c2ccccc2)OC1=O)CC(C)C (configuration not stated) | 157
6 | 48 | CC(C)CC(C/C=C1\CCC(CO)(COC(=O)C(C)(C)C)OC1=O)CC(C)C (configuration not stated) | 
7 | 16.1 | CC(C)CC(C/C=C1\CC(CO)(COC(=O)c2ccccc2)OC1=O)CC(C)C (configuration not stated) | 131
8 | 3.78 | CCCCCC(=O)OCC1(CO)C/C(=C/CC(CC(C)C)CC(C)C)C(=O)O1 (configuration not stated) | 
9 | 6.18 | CCCCCC(=O)OCC1(CO)C/C(=C\CC(CC(C)C)CC(C)C)C(=O)O1 (configuration not stated) | 
10 | 4.97 | CCCCCCCC(=O)OCC1(CO)C/C(=C/CC(CC(C)C)CC(C)C)C(=O)O1 (configuration not stated) | 158

More lines, now with the values behind:

Row | Structure (SMILES) | Ki [1] [nM] | Activity (W4 (Rattus norvegicus)) [%]
11 | CC(C)CC(C/C=C1\CC(/C=C/C(=O)OC(C)(C)C)(CO)OC1=O)CC(C)C (configuration not stated) | 173 | 
12 | CC(C)CC(C/C=C1/CC(/C=C/C(=O)OC(C)(C)C)(CO)OC1=O)CC(C)C (configuration not stated) | 18 | 200
13 | CC(C)CCC1(CCC(C)C)CC(CO)(COC(=O)C(C)(C)C)OC1=O (configuration not stated) | 18300 | 
14 | CC(C)CC(C/C=C1\CC(CO)(COC(=O)C(C)(C)C)OC1=O)CC(C)C (configuration not stated) |  | 133
15 | CC(C)CC(C/C=C1\CC(CO)(COC(=O)CC(C(C)C)C(C)C)OC1=O)CC(C)C (configuration not stated) |  | 225
16 | CCCCCCCC(=O)OCC1(CO)CC/C(=C\CC(CC(C)C)CC(C)C)C(=O)O1 (configuration not stated) | 129 | 
17 | CCCC(=O)O[C@@H]1[C@@H](C)[C@@]2(O)[C@@H](C=C(CO)C[C@]3(O)C(=O)C(C)=C[C@@H]23)[C@@H]2C(C)(C)[C@]12OC(=O)CCC |  | 185
18 | CC(C)CC(C/C=C1/CC(CO)(COC(=O)C(C)(C)C)OC1=O)CC(C)C (configuration not stated) |  | 177
19 | CC(C)CC(C/C=C1\CC(/C=C\C(=O)OC(C)(C)C)(CO)OC1=O)CC(C)C (configuration not stated) | 21700 | 
20 | CC(C)CC(C/C=C1/C[C@@](CO)(COC(=O)C(C)(C)C)OC1=O)CC(C)C | 1.45 | 209
21 | CC(C)=CCC1(CC=C(C)C)CC(CO)(COC(=O)C(C)(C)C)OC1=O (configuration not stated) | 2100 | 
